Compound activity: PubChem, several laboratories
This is one part of a sample in which hits are shown more often than they occur.
UPR XBP1 act: adaptive UPR (XBP1) activation; CHO-XBP1 luciferase reporter, IRE1-XBP1 UPR activation, luminescence; percent of tunicamycin response, DMSO as zero; activation, % at 20 µM; 0.33% of 330,000 active; AID 463104;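 active means versus positive control, 20 µM dose yields 30% or more activation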
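Material: IRE1-XBP1 luciferase reporter CHO line / Quantity: one thousand reporter cells per well / Buffer or medium: F12 with 10% serum / Compound: 20 µM single concentration, DMSO 1% / Times: 6 h treatment, 37 °C / Detection: Steady-Glo luciferase glow luminescence, 10 min after reagent addition / Benchmarks: tunicamycin high, DMSO low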
CHOP inh: inhibitors of CHOP induction in ER stress response. 3.8% of 220,000 active. CHO-K1 CHOP-promoter luciferase, tunicamycin-induced, 15-18 h. inhibition, % at 10 µM;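 active means compounds that reduced the stress-induced luciferase reporter signal by more than about 70% of percent inhibition, limit read from the data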
CHOP UPR activ: activators of apoptotic arm of unfolded protein response (CHOP); CHO-CHOP luciferase reporter, UPR activation, luminescence; percent of tunicamycin response over DMSO baseline; activation, % at 10 µM; 0.34% of 330,000 active; AID 449763;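 active means at 10 µM dose, activation of 40% or more, normalized to positive control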
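Dosing – one dose, 10 µM in 0.5% DMSO · System – CHO-CHOP cells, stable luciferase reporter of PERK-eIF2a-CHOP signalling · Input – 500 cells/well · Control set – tunicamycin 10 µg/mL final as positive, DMSO-only wells as negative · Timing – 6 h compound treatment, 37 °C · Measure – % activation vs tunicamycin · Technique – luminescence read with Steady-Glo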
FXN GAA850 act: frataxin GAA850 promoter activation; AID 540364; 0.56% of 360,000 active; activation, % at 6 µM; HEK293 lucGAA850 FXN promoter luciferase reporter, 24 h; percent of 10 µM SAHA response;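 active means activation above the average of all compounds screened plus 3 SD, cutoff fixed separately per campaign, cut at about 7.5% in these data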
Of the large screens only hits and unclear results are named; the others gave an inactive call.

CCOc1ccc(-c2[nH]ncc2Oc2ccccc2OCC)c(O)c1	CHOP inh 80
COC(=O)N/N=C/c1cn(Cc2ccc(Cl)cc2Cl)c2ccccc12	CHOP inh 80
Nc1ccc(Oc2cccc(Oc3ccc(N)cc3)c2)cc1	CHOP inh 88
Cc1cc(C(=O)N2CCc3c([nH]c4ccccc34)C2c2cccc(Cl)c2)nn1C (centres undefined)	CHOP inh 92
Cc1noc(C)c1S(=O)(=O)NC(=O)C1(C)CCN1C(=O)C1(c2ccc(Cl)cc2)CC1 (centres undefined)	none (no result: UPR XBP1 act, CHOP inh, CHOP UPR activ)
Cc1cccc(N(CC(O)CON=C2c3ccccc3-c3ccccc32)S(C)(=O)=O)c1 (centres undefined)	CHOP inh 70.4
CC(C)N(Cc1nc(-c2ccc(Cl)cc2)no1)C(=O)CCC1CCCC1	CHOP inh 83.8
Cn1c(SCc2cccc([N+](=O)[O-])c2)nc2c(c1=O)SCC2	CHOP inh 75.2
Cc1cc(Cl)ccc1OC(C)C(=O)Nc1ccccc1N1CCOCC1 (centres undefined)	CHOP inh 73.5
COCC(C)NC(=O)C1CC(=O)N(CCc2ccc(F)cc2)C1 (centres undefined)	none (no result: UPR XBP1 act, CHOP inh, CHOP UPR activ)
CCc1nnc(NC(=O)[C@@H](NC(=O)c2cccc(S(=O)(=O)N(CC)CC)c2)C(C)C)s1	CHOP inh 82.5
O=S1(=O)CC/C(=N/Nc2ccc(C(F)(F)F)cn2)c2cc(F)ccc21	CHOP inh 95
O=C(Nc1nnc(C2CC2)s1)c1cc(S(=O)(=O)N2CCCCC2)ccc1N1CCOCC1	none
CCc1nc2c(OCC(=O)c3ccc(Cl)cc3Cl)cccn2c1N(C=O)Cc1ccccc1	none (no result: UPR XBP1 act, CHOP inh, CHOP UPR activ)
COc1ccccc1-c1csc(C(O)c2ccc(F)c(F)c2)n1 (centres undefined)	none (no result: UPR XBP1 act, CHOP inh, CHOP UPR activ)
CC(C)Oc1ccc(/C=N/NC(=O)C2CCCN2S(=O)(=O)c2ccc(Cl)cc2)cc1 (centres undefined)	CHOP inh 79
CCOC(=O)C1(CC)CC(CSc2nc3ccccc3[nH]2)OC1=O (centres undefined)	none
CC(C)Cn1c(=O)c(C(=O)Nc2ccccc2S(N)(=O)=O)c(O)c2ccccc21	CHOP inh 73
CCn1c(O)c(C=NCc2cccs2)c(=O)n(CC)c1=S	CHOP inh 73
FC(F)(F)c1cccc(N2CCN(C(=S)NC3CCCC3)CC2)c1	CHOP inh 81
O=C(NCCN1CCN(c2ccccc2F)CC1)c1cccn2c(=O)c3ccccc3nc12	CHOP inh 76
Cc1cccc(NC(=O)C2C(c3ccccc3)C2(Cl)Cl)c1 (centres undefined)	CHOP inh 74
Cc1ccc(C)c(Cn2nnc3c(=O)[nH]c(C4CCCN(S(=O)(=O)Cc5ccccc5)C4)nc32)c1 (centres undefined)	UPR XBP1 act 103 (no result: CHOP inh)
O=C(O)c1ccc(N2C(=O)c3[nH]nc(-c4ccccc4)c3C2c2ccccc2)cc1 (centres undefined)	none
COCCNC(=O)/C(C#N)=C\c1ccc(CNC(=O)C(=O)Nc2ccc(C)c(C)c2)o1	none
O=S(=O)(NCCc1csc(-c2cccnc2)n1)c1cccs1	none
Cc1nn(C(=O)c2cccs2)c(C)c1CN1C(=O)c2ccccc2C1=O	CHOP inh 81.0
Cn1c(=O)c2cc(NC(=O)CCc3ccccc3)ccc2n1-c1ccccc1F	none (no result: UPR XBP1 act, CHOP inh, CHOP UPR activ)
O=C(NC(=S)Nc1ccccc1)C1CCCCC1	none (no result: CHOP inh)
O=C(NC12CC3CC(CC(C3)C1)C2)c1ccccc1O	CHOP inh 77
Cc1ccc(NC(=O)C(OC(=O)c2cc(C)oc2C)c2ccccc2)cc1 (centres undefined)	none
O=C(Nc1nc2ccccc2[nH]1)c1ccc([N+](=O)[O-])cc1	none
CCOc1ccc(NC(=O)CCSc2nc3c(c(CC)c2C#N)C(=O)CC(C)(C)C3)cc1	none
CCC(=O)NC(Nc1sc2c(c1C(=O)OC)CCC2)C(Cl)(Cl)Cl (centres undefined)	none
O=C(NCc1cccnc1)c1cc(C2CCCN(C(=O)c3cccc(O)c3)C2)on1 (centres undefined)	none (no result: UPR XBP1 act, CHOP inh, CHOP UPR activ)
CCOC(=O)c1cc2sccc2n1Cc1ccccc1	CHOP inh 80
COc1cccc(C(O)c2nc(-c3ccccc3)cs2)c1 (centres undefined)	none (no result: UPR XBP1 act, CHOP inh, CHOP UPR activ)
CS(=O)(=O)N(CC(O)CON=C1c2ccccc2-c2ccccc21)c1ccc(F)cc1 (centres undefined)	CHOP inh 73.0
O=C(N/N=C/c1ccc(Cl)cc1Cl)C1CCN(c2ncc(C(F)(F)F)cc2Cl)CC1	CHOP inh 96.0 (no result: UPR XBP1 act, CHOP UPR activ, FXN GAA850 act)
O=C1NC(=O)C2(N1)C(=O)c1cccc3cccc2c13 (centres undefined)	none (no result: UPR XBP1 act, CHOP inh, CHOP UPR activ)
CC(C)CC1C(=O)N(Cc2cn(CCC3OCCCO3)nn2)CCS(=O)(=O)N1Cc1ccc(-c2ccncc2)cc1 (centres undefined)	none (no result: UPR XBP1 act, CHOP inh, CHOP UPR activ)
COCCNC(=O)C1(C)CCN(C(=O)c2nc(C)oc2C)C1 (centres undefined)	none (no result: UPR XBP1 act, CHOP inh, CHOP UPR activ)
CC1(C(=O)NCc2cccc3ccccc23)CCN1C(=O)Cc1ccc(-c2ccccc2)cc1 (centres undefined)	none (no result: UPR XBP1 act, CHOP inh, CHOP UPR activ)
Cc1cccc(OCC(=O)N/N=C/c2cccn2C)c1	none
Cc1ccccc1Cn1c(C)c(C(=O)NCC(C)C)sc1=O	none (no result: UPR XBP1 act, CHOP inh, CHOP UPR activ)
CCN(CC)S(=O)(=O)c1ccc(Cl)c(NC(=O)c2cc(Cl)cc(Cl)c2)c1	CHOP inh 89
CCN(C(=O)c1ccc(NC(=O)C2CCCCC2C(=O)O)cc1)c1ccccc1 (centres undefined)	none (no result: UPR XBP1 act, CHOP inh, CHOP UPR activ)
C=C[C@H]1CN2CCC1C[C@@H]2[C@@H](O)c1ccnc2ccc(OC)cc12 (some centres undefined)	none (no result: UPR XBP1 act, CHOP UPR activ, FXN GAA850 act)
CN1CCN(c2ncnc3c2ncn3[C@H]2CN(Cc3cccnc3)C[C@@H](CO)O2)CC1	none (no result: UPR XBP1 act, CHOP inh, CHOP UPR activ)
C/C(=C\C(=O)c1ccc(Br)cc1)NCc1ccc(C)cc1	CHOP inh 77
Cc1cnc(CNC(=O)c2csc([C@@H]3O[C@H](CO)[C@H](O)[C@H](O)[C@H]3O)n2)cn1	none (no result: UPR XBP1 act, CHOP inh, CHOP UPR activ)
COCC#Cc1ccc2c(c1)O[C@@H](CN(C)S(=O)(=O)c1cccc(F)c1)[C@@H](C)CN([C@H](C)CO)S2(=O)=O	none (no result: UPR XBP1 act, CHOP inh, CHOP UPR activ)
COC(=O)c1ccc(Cn2c(C)cc(C)[n+]2C)o1	CHOP inh 73
Cn1c(=O)c2c(SCC(=O)N3CCCc4ccccc43)nc(CC(C)(C)C)nc2n(C)c1=O	CHOP inh 84
CCN(CC)c1ccc(NC(=O)Cn2cc3c(n2)CCC(C)C3)c(C)c1 (centres undefined)	CHOP inh 79
Oc1ccc(N=Nc2nc(-c3ccccc3)c(-c3ccccc3)[nH]2)cc1	CHOP inh 92
COc1cccc(-c2cc(C(F)(F)F)nc(N3CCOCC3)n2)c1	CHOP inh 74
O=C(CSc1nnc(-c2ccccc2)o1)Oc1ccc(Br)cc1	CHOP inh 81
Cc1cn([C@H]2C[C@H](O)[C@@H](CNCc3cccc(OC4CCCC4)c3)O2)c(=O)[nH]c1=O	none (no result: UPR XBP1 act, CHOP inh, CHOP UPR activ)
